In brackets after ≈: the same amount, converted by molar mass. Starred links: 1 amine or outer side, 2 acyl side, 3 side chain; linkers in the order of their positions; H or OH if unused. Non-standard residues stand in square brackets, D forms with d. Residues, ends and D or L forms follow the SMILES beside them. *: point of attachment. X1 = CCCCCC[C@@H](OC[C@@H](C)N[*:1])[C@@H](C)C(=O)[*:2]; Gly(cHept) = N[C@H](C(=O)O)C1CCCCCC1; Propyl(3-guanidino) = N=C(N)NCCC*; NMeL = CN[C@@H](CC(C)C)C(=O)O; Chg = N[C@H](C(=O)O)C1CCCCC1; NMeNva = CCC[C@H](NC)C(=O)O; Propyl(3-NMe2) = CN(C)CCC*; Dap = NC[C@H](N)C(=O)O; Propyl(3-NH2) = NCCC*; NH(CH2)3NH2 = NCCCN*; X11 = NCCCC* Bounds are passed on as bounds.

The nature of data set [1]: Lipophilicity, logD of the compound at pH 7.4. The following applies: buffer.
A further data set concerns Escherichia coli CFT073. Nature of the data set: Inhibition of LspA in wild type Escherichia coli CFT073 assessed as inhibition of bacterial growth. The essentials:
(§1)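 Read-out is the minimum inhibitory concentration, reported in µM.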

Data set [2] can be described thus: Growth inhibition of Staphylococcus aureus USA300.
Another data set relates to Escherichia coli. Nature of the data set: Inhibition of LspA in Escherichia coli CFT073imp4213 harboring outer membrane-permeable mutant assessed as inhibition of bacterial growth. An outline of the steps:
as §1

A word on the logD: it is the decadic logarithm of the distribution of all forms, ionised or not, between an organic phase and buffer at a given pH. High values mean higher lipophilicity, low ones lower lipophilicity. In the case of `CCC[C@H]1C(=O)N[C@@H](C2CCCCCC2)C(=O)N[C@@H](CN)C(=O)N[C@@H]([C@H](C)O)C(=O)NCC(=O)O[C@H](CC2CC3CCC2C3)[C@@H](C)C(=O)N1C` (stereo in doubt; 27), the pH-dependent lipophilicity (logD) in data set [1] (pH 7.4) turned out to be 2.9.
For `CCCCCC[C@H]1OC[C@@H](C)NC(=O)[C@H](CC(=O)NCCCN)NC(=O)[C@H](CN)NC(=O)[C@H](C2CCCCCC2)NC(=O)[C@H](CCC)N(C)C(=O)[C@@H]1C` (cyclo(D(NH(CH2)3NH2)[X1][NMeNva][Gly(cHept)][Dap])), the results for the MIC (in the data set with Escherichia coli CFT073; in data set [2]; in the data set on Escherichia coli) were 18 µM (≈ 13.5 µg/mL), 100 µM (≈ 75.1 µg/mL) and 0.39 µM (≈ 0.293 µg/mL), respectively. Moreover, the logD in data set [1] (pH 7.4, logD) was 1.3.
As to `CC(C)C[C@H]1C(=O)N[C@@H](C2CCCCC2)C(=O)N[C@@H](CN)C(=O)N[C@@H]([C@H](C)O)C(=O)NCC(=O)O[C@H](CCCCCCC(C)(C)O)[C@@H](C)C(=O)N1C`, the MIC was 15 µM (≈ 11.1 µg/mL) with Escherichia coli CFT073, over 100 µM in data set [2] and 0.55 µM (≈ 0.406 µg/mL) in the data set on Escherichia coli. Further, the logD in data set [1] (pH 7.4, logD) turned out to be 2.2.
Consider `CCCCCC[C@H]1OC[C@@H](C)NC(=O)[C@H](COCCCN)NC(=O)[C@H](CN)NC(=O)[C@H](C2CCCCC2)NC(=O)[C@H](CC(C)C)N(C)C(=O)[C@@H]1C` (cyclo([Chg][Dap]S(Propyl(3-NH2))[X1][NMeL])), for which the MIC in the data set with Escherichia coli CFT073 is 11 µM (≈ 7.96 µg/mL); in data set [2] it was 100 µM (≈ 72.4 µg/mL); in the data set on Escherichia coli, 0.28 µM (≈ 0.203 µg/mL). For the same molecule, in data set [1] (pH 7.4, logD), the pH-dependent lipophilicity (logD) came out at 1.5.
As for `CCCCCCCCCC[C@H]1OC(=O)CNC(=O)[C@H]([C@H](C)O)NC(=O)[C@H](CN)NC(=O)[C@H]([C@H](C)CC)NC(=O)[C@H](CC(C)C)N(C)C(=O)[C@@H]1C`, the MIC with Escherichia coli CFT073 worked out at 2.1 µM (≈ 1.49 µg/mL); in data set [2], 15 µM (≈ 10.7 µg/mL); in the data set on Escherichia coli it was 0.011 µM (≈ 0.00782 µg/mL). The molecule also showed a logD in data set [1] (pH 7.4, logD) of 4.6.
The corresponding values for `CCCCCC[C@H]1OC[C@@H](C)NC(=O)[C@H](COCCCCN)NC(=O)[C@H](CN)NC(=O)[C@H](C2CCCCC2)NC(=O)[C@H](CC(C)C)N(C)C(=O)[C@@H]1C` (cyclo([Chg][Dap]S(X11)[X1][NMeL])) are 7 µM (≈ 5.17 µg/mL), 56 µM (≈ 41.3 µg/mL), 0.18 µM (≈ 0.133 µg/mL) and 1.7.
Regarding `CC[C@@H](C)[C@@H]1NC(=O)[C@H](CC(C)C)N(C)C(=O)[C@H](C)[C@@H](CCCCCC(F)(F)F)OC(=O)CNC(=O)[C@H]([C@H](C)O)NC(=O)[C@H](CN)NC1=O`, the MIC with Escherichia coli CFT073 was 25 µM (≈ 17.7 µg/mL); in data set [2], over 100 µM; in the data set with Escherichia coli it was 0.39 µM (≈ 0.276 µg/mL). In data set [1] (pH 7.4, logD), this molecule came in with a logD of 2.
The corresponding values for `CCCCCC[C@H]1OC[C@@H](C)NC(=O)[C@H](COc2ccc(CN)cc2)NC(=O)[C@H](CN)NC(=O)[C@H](C2CCCCC2)NC(=O)[C@H](CCC)N(C)C(=O)[C@@H]1C` are 6.3 µM (≈ 4.78 µg/mL), 100 µM (≈ 75.8 µg/mL), 0.39 µM (≈ 0.296 µg/mL) and 2.5.
Regarding `CC[C@@H](C)[C@@H]1NC(=O)[C@H](CC(C)C)N(C)C(=O)[C@H](C)[C@@H](CCCCC(C)(C)C)OC(=O)CNC(=O)[C@H]([C@H](C)O)NC(=O)[C@H](CN)NC1=O`, the MIC with Escherichia coli CFT073 came to 3.1 µM (≈ 2.12 µg/mL); in data set [2], 100 µM (≈ 68.3 µg/mL); in the data set with Escherichia coli, 0.035 µM (≈ 0.0239 µg/mL). In data set [1] (pH 7.4, logD), the logD was determined as 3.
As to `CCCCCC[C@H]1OC(=O)CNC(=O)[C@H]([C@H](C)O)NC(=O)[C@H](CN)NC(=O)[C@H]([C@H](C)CC)NC(=O)[C@H](CC(C)C)N(C)C(=O)[C@@H]1C`, the MIC was 8.6 µM (≈ 5.63 µg/mL) in the data set with Escherichia coli CFT073, over 100 µM in data set [2] and 0.053 µM (≈ 0.0347 µg/mL) in the data set on Escherichia coli.
Take `CCCCCC[C@H]1OC[C@@H](C)NC(=O)[C@H](CN(C)CCCN)NC(=O)[C@H](CN)NC(=O)[C@H](C2CCCCCC2)NC(=O)[C@H](CCC)N(C)C(=O)[C@@H]1C`: the MIC in the data set with Escherichia coli CFT073 was 8.8 µM (≈ 6.49 µg/mL); in data set [2] it was 100 µM (≈ 73.7 µg/mL); in the data set on Escherichia coli, 0.39 µM (≈ 0.287 µg/mL). For the same molecule, the logD in data set [1] (pH 7.4, logD) came to 1.8.
`CCCCCC[C@H]1OC[C@@H](C)NC(=O)[C@H](COCCCNC(=N)N)NC(=O)[C@H](CN)NC(=O)[C@H](C2CCCCC2)NC(=O)[C@H](CC(C)C)N(C)C(=O)[C@@H]1C` (cyclo([Chg][Dap]S(Propyl(3-guanidino))[X1][NMeL])): the MIC is 4.4 µM (≈ 3.37 µg/mL) in the data set on Escherichia coli CFT073, 5 µM (≈ 3.83 µg/mL) in data set [2] and 0.2 µM (≈ 0.153 µg/mL) in the data set on Escherichia coli. Further, the logD in data set [1] (pH 7.4, logD) was found to be 2.
Regarding `COC(C)(C)CCCCCC[C@H]1OC(=O)CNC(=O)[C@H]([C@H](C)O)NC(=O)[C@H](CN)NC(=O)[C@H](C2CCCCC2)NC(=O)[C@H](CC(C)C)N(C)C(=O)[C@@H]1C`, the MIC in the data set on Escherichia coli CFT073 was 2.2 µM (≈ 1.66 µg/mL); in data set [2], over 100 µM; in the data set on Escherichia coli it was 0.048 µM (≈ 0.0361 µg/mL). The molecule further came in with a logD in data set [1] (pH 7.4, logD) of 2.8.
Consider `CCCCCC[C@H]1OC[C@@H](C)NC(=O)[C@H](COCCCN(C)C)NC(=O)[C@H](CN)NC(=O)[C@H](C2CCCCC2)NC(=O)[C@H](CC(C)C)N(C)C(=O)[C@@H]1C` (cyclo([Chg][Dap]S(Propyl(3-NMe2))[X1][NMeL])), for which the MIC in the data set on Escherichia coli CFT073 is 25 µM (≈ 18.8 µg/mL); in data set [2], 100 µM (≈ 75.2 µg/mL); with Escherichia coli, 0.39 µM (≈ 0.293 µg/mL). In addition, in data set [1] (pH 7.4, logD), the logD is 2.1.

(Values after ChEMBL document CHEMBL4665734, “Optimization of globomycin analogs as novel gram-negative antibiotics” (Bioorg Med Chem Lett, 2020).)
